High-throughput results deposited in PubChem BioAssay by several laboratories.
UCH37 DUB inh – inhibitors of human UCH37 deubiquitinase, primary screen, biochemical, Ub-AMC cleavage, fluorescence | AID 588478, 2011 | purified proteasome/UCH37 | 0.33% of 330,000 active | inhibition, % (no concentration beside the values) | Ubiquitin carboxyl-terminal hydrolase isozyme L5 (Homo sapiens), Q9Y5K5;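 active = mean inhibition over replicate wells above about 20%, limit read from the data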
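Material: Human UCH37 enzyme supplied as purified proteasome complex | Schedule: 30 min compound-proteasome preincubation then 25 min substrate reaction, room temperature | Detection: AMC fluorescence from Ub-AMC cleavage, excitation 355 nm, emission 460 nm | Benchmarks: Wells without proteasome as full block, compound-free enzyme plus substrate as uninhibited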
ALR H2O2 inh – inhibitors of human ALR sulfhydryl oxidase, primary screen, biochemical, H2O2 detection, HRP-luminol luminescence, single point; FAD-linked sulfhydryl oxidase ALR (Homo sapiens), P55789; purified ALR, DTT oxidation; inhibition, % (no concentration beside the values); 3.8% of 290,000 active; AID 485317, 2010;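 active = mean replicate inhibition above about 79%, with every replicate also reaching it, limit read from the data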
Calb FLC – C. albicans growth inhibition with fluconazole, primary screen, CaCi-2 strain, Alamar Blue fluorescence. C. albicans CaCi-2 + fluconazole, 48 h. growth inhibition, % (no concentration beside the values). 0.57% of 300,000 active;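 active = growth inhibition above about 58% in most replicates, limit read from the data, passing the limit was not always enough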;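 note: all wells also contain fluconazole at 8 µg/ml as a sub-toxic cotreatment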
ATG4B inhibitor – ATG4B protease inhibitors, primary screen, biochemical, fluorescence, uHTS; Cysteine protease ATG4B (Homo sapiens), Q9Y4P1; ATG4B cleavage of LC3-PLA2, NBD-HPC fluorescence, 1 h; inhibition, % at 8.33 µM; 0.51% of 340,000 active; AID 504462, 2011; in the data active = inhibition above about 40%
Target sequence (Q9Y4P1 whole entry, looked up): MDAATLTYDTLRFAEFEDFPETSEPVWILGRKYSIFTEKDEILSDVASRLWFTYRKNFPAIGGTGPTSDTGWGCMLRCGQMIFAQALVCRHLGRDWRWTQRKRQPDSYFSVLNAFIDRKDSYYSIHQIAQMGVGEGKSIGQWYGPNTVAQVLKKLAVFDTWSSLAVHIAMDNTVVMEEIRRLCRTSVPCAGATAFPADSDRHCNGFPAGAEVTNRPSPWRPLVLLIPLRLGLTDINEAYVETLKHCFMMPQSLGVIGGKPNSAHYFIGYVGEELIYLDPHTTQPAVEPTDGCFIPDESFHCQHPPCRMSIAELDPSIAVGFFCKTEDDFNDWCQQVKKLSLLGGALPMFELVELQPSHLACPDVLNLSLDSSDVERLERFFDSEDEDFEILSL
NLRP3 yeast inh – NALP3 inflammasome inhibitors in reconstituted yeast, primary screen, luminescence, uHTS; Yeast reconstituted NLRP3/ASC/caspase-1, beta-gal luminescence, 24 h; inhibition, % at 10 µM; 0.39% of 330,000 active; AID 2825, 2010;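 active = inhibition of 50% or more; inactive = inhibition below 50%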
NALP1 inh – NALP1 inflammasome inhibitors in reconstituted yeast, colorimetric, S. cerevisiae, triplicate retest; 0.61% of 280,000 active; inhibition, % at 10 µM; S. cerevisiae NALP1/ASC/caspase-1 growth, X-gal OD620, 72 h; in the data active = inhibition mostly above about 24%, no sharp cut-off; inactive = mostly below about 32%
Hits are given with their value; n = inactive; x = no result shown. Hits are enriched below; roughly 4.8% of the tested compounds scored in any of these assays.

SMILES	UCH37 DUB inh	ALR H2O2 inh	Calb FLC	ATG4B inhibitor	NLRP3 yeast inh	NALP1 inh
N#CC(C#N)=NNc1ccc(-n2ccc(C(F)(F)F)n2)cc1	x	n	n	n	n	x
CC(C)N1C(=O)/C(=C/C=C/c2ccco2)C(=O)N(Cc2ccco2)C1=O	n	97.6	n	n	n	n
c1ccc2c(CN3CCCCCCC3)c[nH]c2c1	n	n	n	n	n	n
O=C1NC(=S)N(Cc2ccco2)C(=O)/C1=C\c1cccs1	x	x	x	x	x	n
CC[n+]1c(/C=C/N(C)c2ccccc2)sc2ccc(Cl)cc21	n	x	106	n	n	n
Cc1nn(Cc2ccccc2)c(C)c1C=C1C(=O)NC(=O)NC1=O	n	95	n	n	n	n
CN1CCN(c2ccc([N+](=O)[O-])c(NN=C3CN4CCC3CC4)c2)CC1	n	x	x	x	x	x
O=C(NN=CC1C(=O)NC(=S)N(c2ccccc2)C1=O)c1ccc(O)cc1 (stereo not drawn)	n	x	x	x	x	x
COc1cc(C=NNC(=O)Cn2c([N+](=O)[O-])cnc2C)ccc1OC(=O)N(C)C	n	x	x	x	x	x
Cc1ccc(-c2cc(-c3ccccc3)cc(-c3ccccc3)[n+]2-c2ccccc2C(=O)O)cc1	n	n	96	n	n	x
Cc1ccc(C)c(OCc2cc(C(=O)N3C[C@H]4C[C@@H](C3)c3cccc(=O)n3C4)no2)c1	n	n	n	n	n	n
COc1cccc(CNCCc2ccc(F)cc2)c1	n	n	n	n	n	n
CCC(C)N1C(=O)NC(=O)C2(Cc3c(ccc4ccccc34)N(C)C2)C1=O (stereo not drawn)	n	93	n	n	n	n
NC(N)=NN=Cc1ccc(N2CCOCC2)cc1	n	x	x	x	x	x
Cc1cc(C)n(-c2ccc(NN=C(C#N)C#N)cc2)n1	n	98.4	n	n	n	n
CCOc1ccc2nc(N=Nc3c(O)[nH]c(=S)[nH]c3=O)sc2c1	x	96.3	n	n	n	n
O=C(C[N+]12CCC(CC1)C(C(O)(c1ccccc1)c1ccccc1)C2)c1ccc(Br)cc1 (stereo not drawn)	n	n	94.9	n	n	n
CN1CCC(O)(c2ccccc2)C2CCCC21 (stereo not drawn)	n	n	n	n	n	n
CN(C)P1(N(C)C)=Nc2c(c(N)nn2C)C(c2ccccc2)=N1	n	86	n	n	n	n
Cn1nc(N)c2c1N=P(N1CCOCC1)(N1CCOCC1)N=C2c1ccccc1	n	n	n	n	n	n
C/C(=N\NC(=S)Nc1ccccc1)c1c(O)n(C)c(=O)n(C)c1=O	n	91.9	n	n	n	n
COCCNC(=O)Cn1cc(/C=C2\C(=O)NC(=O)N(c3cccc(C)c3C)C2=O)c2ccccc21	n	92	n	n	n	n
CN(C)c1ccc(/C=C/c2cc[n+](C)c3ccccc23)cc1	n	x	x	n	x	n
CC(=NO)c1ccc2ccc3ccccc3c2c1	n	x	x	x	x	x
COc1ccccc1N1CCN(Cc2ccccc2Cl)CC1	n	x	n	n	n	n
SMILES	UCH37 DUB inh	ALR H2O2 inh	Calb FLC	ATG4B inhibitor	NLRP3 yeast inh	NALP1 inh
CCOC(=O)c1cc(C(O)(C(=O)OC)C(F)(F)F)c(N=CN(C)C)o1 (stereo not drawn)	n	x	x	x	x	x
COc1ccc(CN2C(=O)NC(=O)/C(=C\c3ccco3)C2=O)cc1	n	n	n	n	n	n
CCOC(=O)[C@@]1(C#N)[C@@H]2C=CC(C(N)=O)=CN2[C@@H](C(N)=O)[C@@H]1c1cccc(Cl)c1	n	n	n	94	n	n
CNC(C)Cc1ccccc1Sc1ccc(O)cc1 (stereo not drawn)	n	99	n	n	n	n
CN(C)c1ccc(/C=C2/C(=N\O)C3CCN2CC3)cc1	x	99	n	n	n	n
CCOC(=O)c1cc(C)sc1N=CC1C(=O)NC(=S)NC1=O	n	x	x	x	x	x
COc1ccccc1/C=C1/C(=NO)C2CCN1CC2	n	x	x	x	x	x
COc1cccc(C2/C(=C(/O)c3ccc4c(c3)OCO4)C(=O)C(=O)N2CCN2CCOCC2)c1 (stereo not drawn)	n	n	x	n	n	n
